Results taken from ChEMBL document CHEMBL5352413, “Discovery of small-molecules targeting the CCL20/CCR6 axis as first-in-class inhibitors for inflammatory bowel diseases” (Eur J Med Chem, 2022).
Activity calls are given as the source filed them. The rule behind the calls is not given here.

Columns and labels:
Mus musculus [1] = assay: Anti-inflammatory activity against zymosan-induced peritonitis mouse model assessed as decrease in MPO activity in peritoneal lavage at 1 mg/kg, sc administrated 1 hr prior to zymosan administration and measured after 4 hrs by absorbance based assay; format: functional, organism-based; details: time 5.0 hrs
Outline: (§1)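 Mice fasted 2 h, then zymosan A 5 mg/mL in PBS (0.2 mL) i.p. Compound 1 mg/kg s.c. (vehicle 1% DMSO in saline, 10 mL/kg) 1 h before zymosan, or also 2 h after. Lavage at 4 h with 3 mL PBS, EDTA, heparin; centrifuged; supernatant protein by BCA (mg/mL); pellet MPO (mU/mL) or flow cytometry.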

Mus musculus [2] = assay: Anti-colitis activity against TNBS-induced colitis Swiss mouse model assessed as decrease in disease activity index at 1 mg/kg, sc bid for 3 days; format: functional, organism-based; details: time 3.0 day
Outline: (§2)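 Female CD1 Swiss mice (7–12 weeks) skin-sensitized, then after 20 h fast given 5 mg TNBS in 50% ethanol intrarectally 6 days later. Compound 1 mg/kg or vehicle (1% DMSO in saline, 10 mL/kg) s.c. twice daily, 8 h apart, days 1–4; euthanized day 4. DAI from daily weight, stool, bleeding by blinded observers; macroscopic score; colon/lung MPO.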

Mus musculus [3] = assay: Anti-inflammatory activity against zymosan-induced peritonitis mouse model assessed as decrease in MPO activity in peritoneal lavage at 1 mg/kg, sc administrated 1 hr before and 2 hrs after zymosan administration and measured after 2 hrs by absorbance based assay; format: functional, organism-based; details: time 5.0 hrs; outline: as §1
[4] = target: C-C chemokine receptor type 5 (Homo sapiens) (UniProt P51681); assay: Antagonist activity at CCR5 (unknown origin) transfected in HEK293T cells assessed as CCL5-induced beta-arrestin-1 recruitment at 0.030 to 300 uM measured for 20 mins by NanoBiT assay; format: functional, cell-based; details: filed as antagonist, dose 0.03-300 µM
Outline: (§3)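 NanoBiT complementation in co-transfected HEK293T cells (SmBiT-tagged CCR6 or CCR5, LgBiT-tagged β-arrestin-1 or miniGi), coelenterazine h 15 min at 37 °C. After compound exposure (30 nM–300 μM), cells were stimulated with CCL20 10 nM (CCR6) or CCL5 5 nM (CCR5) and inhibition of chemokine-induced recruitment was monitored by luminescence.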

CD4+ve Th [5] = assay: Cytotoxicity against human CD4+ve Th cells upto 100 uM incubated for 3 hrs by annexin/PI staining based flow cytometry; format: toxicity, cell-based
Outline: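 Memory CD4+ T cells from healthy-donor PBMC (Ficoll, magnetic isolation, >95% purity), 20×10^4 cells exposed to compound at 5–500 μM for 3 h at 37 °C, 5% CO2; viability by annexin/propidium iodide flow cytometry.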

[6] = target: T1, C-C chemokine receptor type 6 (Homo sapiens) (UniProt P51684); assay: Antagonist activity at CCR6 (unknown origin) transfected in HEK293T cells assessed as CCL20-induced beta-arrestin-1 recruitment at 0.030 to 300 uM measured for 20 mins by NanoBiT assay; format: functional, cell-based; details: filed as antagonist, dose 0.03-300 µM; outline: as §3
T1 sequence (whole entry): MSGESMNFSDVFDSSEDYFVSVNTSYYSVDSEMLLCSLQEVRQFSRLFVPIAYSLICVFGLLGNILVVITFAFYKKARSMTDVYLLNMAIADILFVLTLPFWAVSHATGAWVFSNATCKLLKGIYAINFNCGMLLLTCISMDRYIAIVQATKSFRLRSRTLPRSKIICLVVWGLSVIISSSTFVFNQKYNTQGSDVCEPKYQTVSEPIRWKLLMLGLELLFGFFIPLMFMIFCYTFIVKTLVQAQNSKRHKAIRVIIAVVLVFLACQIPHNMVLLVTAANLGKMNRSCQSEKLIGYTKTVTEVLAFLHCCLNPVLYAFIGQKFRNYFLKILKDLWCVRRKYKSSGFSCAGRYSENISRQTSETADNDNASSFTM

[7] = target: T1, C-C chemokine receptor type 6 (Homo sapiens); assay: Agonist activity at CCR6 (unknown origin) transfected in HEK293T cells assessed as beta-arrestin-1 recruitment at 0.030 to 300 uM measured for 20 mins by NanoBiT assay; format: functional, cell-based; details: dose 0.03-300 µM
Outline: (§4)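 HEK293T cells (DMEM, 10% FBS) co-transfected with SmBiT C-tagged CCR6 or CCR5 and LgBiT N-tagged human β-arrestin-1 or miniGi; harvested 24 h later, loaded with coelenterazine h 15 min at 37 °C, 10^5 cells/well. Luminescence from recruitment induced by compound (30 nM–300 μM) read for 20 min; CCL20 (30 pM–300 nM) positive control.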

Mus musculus [8] = assay: Anti-inflammatory activity against zymosan-induced peritonitis mouse model assessed as decrease in total proteins in peritoneal lavage at 1 mg/kg, sc administrated 1 hr before and 2 hrs after zymosan administration and measured after 2 hrs by BCA assay; format: functional, organism-based; details: time 5.0 hrs; outline: as §1
Mus musculus [9] = assay: Anti-colitis activity against TNBS-induced colitis Swiss mouse model assessed as decrease in neutrophil infiltration by measuring MPO activity in colon at 1 mg/kg, sc bid for 3 days by absorbance based assay; format: functional, organism-based; details: time 3.0 day; outline: as §2
[10] = target: T1, C-C chemokine receptor type 6 (Homo sapiens); assay: Agonist activity at CCR6 (unknown origin) transfected in HEK293T cells assessed as mini-Gi recruitment at 0.030 to 300 uM measured for 20 mins by NanoBiT assay; format: functional, cell-based; details: dose 0.03-300 µM; outline: as §4
[11] = target: C-C chemokine receptor type 5 (Homo sapiens) (UniProt P51681); assay: Agonist activity at CCR5 (unknown origin) transfected in HEK293T cells assessed as beta-arrestin-1 recruitment at 0.030 to 300 uM measured for 20 mins by NanoBiT assay; format: functional, cell-based; details: dose 0.03-300 µM; outline: as §4
Mus musculus [12] = assay: Anti-inflammatory activity against zymosan-induced peritonitis mouse model assessed as decrease in total proteins in peritoneal lavage at 1 mg/kg, sc administrated 1 hr prior to zymosan administration and measured after 4 hrs by BCA assay; format: functional, organism-based; details: time 5.0 hrs; outline: as §1
Mus musculus [13] = assay: Anti-colitis activity against TNBS-induced colitis Swiss mouse model assessed as decrease in neutrophil infiltration by measuring MPO activity in lung at 1 mg/kg, sc bid for 3 days by absorbance based assay; format: functional, organism-based; details: time 3.0 day; outline: as §2
Mus musculus [14] = assay: Anti-colitis activity against TNBS-induced colitis Swiss mouse model assessed as decrease in macroscopic injury at 1 mg/kg, sc bid for 3 days; format: functional, organism-based; details: time 3.0 day; outline: as §2
Mus musculus [15] = assay: Anti-inflammatory activity against zymosan-induced peritonitis mouse model assessed as decrease in neutrophil recruitment in peritoneal lavage at 1 mg/kg, sc administrated 1 hr prior to zymosan administration and measured after 4 hrs by PI staining based flow cytometry; format: functional, organism-based; details: time 5.0 hrs; outline: as §1
[16] = target: T1, C-C chemokine receptor type 6 (Homo sapiens); assay: Antagonist activity at CCR6 (unknown origin) transfected in HEK293T cells assessed as CCL20-induced mini-Gi recruitment at 0.030 to 300 uM measured for 20 mins by NanoBiT assay; format: functional, cell-based; details: filed as antagonist, dose 0.03-300 µM; outline: as §3
CD4+ve Th [17] = assay: Inhibition of cell migration of CCL20-induced human CD4+ve Th cells expressing CCR6 at 50 uM incubated for 3 hrs by FACS analysis; format: functional, cell-based
Outline: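 Memory CD4+ T cells (20×10^4) in upper chamber of 5.0 μm transwell in IMDM with 0.5% BSA, preincubated with compound (0.5–50 μM) 15 min at 4 °C; 500 ng/ml CCL20 in lower chamber. After 3 h at 37 °C, migrated cells counted with counting beads by flow cytometry; migration index = CCL20-driven / medium-only migration; duplicate or triplicate.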

C-C chemokine receptor type 5 (Homo sapiens), sequence (P51681 whole entry, looked up): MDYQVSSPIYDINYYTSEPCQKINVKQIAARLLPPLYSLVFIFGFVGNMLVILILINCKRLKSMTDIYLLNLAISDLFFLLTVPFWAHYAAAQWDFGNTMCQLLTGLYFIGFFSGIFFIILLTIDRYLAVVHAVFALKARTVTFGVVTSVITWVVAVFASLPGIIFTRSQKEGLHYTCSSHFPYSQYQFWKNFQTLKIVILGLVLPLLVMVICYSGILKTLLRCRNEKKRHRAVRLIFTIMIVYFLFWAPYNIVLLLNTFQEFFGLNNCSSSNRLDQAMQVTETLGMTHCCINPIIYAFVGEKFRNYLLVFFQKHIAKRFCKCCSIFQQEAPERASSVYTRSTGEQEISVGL

Activity [4]	Activity [6]	Activity [7]	Activity [10]	Activity [11]	Activity [16]	SMILES	Activity (Mus musculus [1])	Activity (Mus musculus [2])	Activity (Mus musculus [3])	Activity (CD4+ve Th [5])	Activity (Mus musculus [8])	Activity (Mus musculus [9])	Activity (Mus musculus [12])	Activity (Mus musculus [13])	Activity (Mus musculus [14])	Activity (Mus musculus [15])	inhibition (CD4+ve Th [17])
Active	Active	inactive	inactive	inactive	Active	Cc1c(C(=O)Nc2ccc(C(F)(F)F)cc2)oc2ccccc12	inactive	Active	Active	Non-Toxic	Active	Active	inactive	Active	Active	inactive	Active
–	–	–	–	–	–	Cc1c(C(=O)Nc2cccc(F)c2)oc2ccccc12	–	–	–	Non-Toxic	–	–	–	–	–	–	–
–	–	–	–	–	–	C/C(=N\Nc1ccc2ccccc2n1)c1cccc(C(F)(F)F)c1	–	–	–	Non-Toxic	–	–	–	–	–	–	–
